What was measured:
Pseudomonas aeruginosa [1] = test: Antimicrobial activity against Pseudomonas aeruginosa ATCC 15442 assessed as growth inhibition of planktonic forms incubated for 24 hrs; format: organism-based; conditions: in vitro
Method in brief: (§1)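 Broth microdilution in tryptic soy broth. Two-fold series 100 to 0.75 μg/mL made from a 1 mg/mL stock in 0.9% NaCl. Inoculum ~10⁶ cfu/mL taken from a 24 h culture, 37 °C 24 h.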

[2] = test system: Staphylococcus epidermidis; test: Antibiofilm activity against Staphylococcus epidermidis ATCC 12228 incubated for 24 hrs by crystal violet-staining based assay; format: functional
Method in brief: (§2)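 Biofilm prevention: 0.5 McFarland inoculum (2.5 µL) in 100 µL TSB with 2% w/v glucose, compound present from the start over 100–0.1 µg/mL, 37 °C 24 h. Washed with PBS, stained 0.1% w/v crystal violet 30 min, eluted with 33% v/v acetic acid, read at 570 nm. BIC50 (50% inhibition versus untreated control) derived by linear regression; triplicate, repeated at least twice.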

Pseudomonas aeruginosa [3] = test: Antibiofilm activity against Pseudomonas aeruginosa ATCC 15442 assessed as inhibition of biofilm formation at 100 ug/ml incubated for 24 hrs by crystal violet-staining based assay; format: functional; conditions: ATCC 15442, 24 h
Escherichia coli [4] = test: Antibiofilm activity against Escherichia coli ATCC 25922 assessed as inhibition of biofilm formation at 100 ug/ml incubated for 24 hrs by crystal violet-staining based assay; format: functional; conditions: ATCC 25922, 24 h
Staphylococcus aureus [5] = test: Antimicrobial activity against Staphylococcus aureus ATCC 6538 assessed as growth inhibition of planktonic forms incubated for 24 hrs; format: organism-based; conditions: in vitro; method in brief: as §1
Staphylococcus aureus [6] = test: Antibiofilm activity against Staphylococcus aureus ATCC 25923 incubated for 24 hrs by crystal violet-staining based assay; format: functional; method in brief: as §2
[7] = test system: Staphylococcus epidermidis; test: Antimicrobial activity against Staphylococcus epidermidis ATCC 12228 assessed as growth inhibition of planktonic forms incubated for 24 hrs; format: organism-based; conditions: in vitro; method in brief: as §1
Escherichia coli [8] = test: Antimicrobial activity against Escherichia coli ATCC 25922 assessed as growth inhibition of planktonic forms incubated for 24 hrs; format: organism-based; conditions: in vitro; method in brief: as §1
Staphylococcus aureus [9] = test: Antibiofilm activity against Staphylococcus aureus ATCC 6538 incubated for 24 hrs by crystal violet-staining based assay; format: functional; method in brief: as §2
Staphylococcus aureus [10] = test: Antimicrobial activity against Staphylococcus aureus ATCC 25923 assessed as growth inhibition of planktonic forms incubated for 24 hrs; format: organism-based; conditions: in vitro; method in brief: as §1
Pseudomonas aeruginosa [11] = test: Antibiofilm activity against Pseudomonas aeruginosa ATCC 15442 incubated for 24 hrs by crystal violet-staining based assay; format: functional; method in brief: as §2

| SMILES | MIC (Pseudomonas aeruginosa [1]) [µg/mL] | MBIC50 [2] [µM] | inhibition [2] | inhibition at 100 µg/mL (Pseudomonas aeruginosa [3]) [%] | inhibition at 100 µg/mL (Escherichia coli [4]) [%] | MIC (Staphylococcus aureus [5]) [µg/mL] | MBIC50 (Staphylococcus aureus [6]) [µM] | inhibition (Staphylococcus aureus [6]) | MIC [7] [µg/mL] | MIC (Escherichia coli [8]) [µg/mL] | MBIC50 (Staphylococcus aureus [9]) [µM] | inhibition (Staphylococcus aureus [9]) | MIC (Staphylococcus aureus [10]) [µg/mL] | MBIC50 (Pseudomonas aeruginosa [11]) [µM] | inhibition (Pseudomonas aeruginosa [11]) |
| --- | --- | --- | --- | --- | --- | --- | --- | --- | --- | --- | --- | --- | --- | --- | --- |
| FC(F)(F)c1ccc(-c2cn3nc(-c4c[nH]c5ccc(Cl)cc45)sc3n2)cc1 | > 100 | 24.5 | Dose-dependent effect | < 15 | < 15 | > 100 | 9.7 | Dose-dependent effect | > 100 | > 100 | 12.6 | Dose-dependent effect | > 100 | – | – |
| Br.Cn1cc(-c2nn3cc(-c4ccccc4)nc3s2)c2ccccc21 | > 100 | 47.9 | Dose-dependent effect | < 15 | < 15 | > 100 | 23 | Dose-dependent effect | > 100 | > 100 | 18.9 | Dose-dependent effect | > 100 | – | – |
| COc1ccc(OC)c(-c2cn3nc(-c4cn(C)c5ccc(Cl)cc45)sc3n2)c1 | > 100 | 8.1 | Dose-dependent effect | < 15 | < 15 | > 100 | 163 | Dose-dependent effect | > 100 | > 100 | 69.4 | Dose-dependent effect | > 100 | – | – |
| Cn1cc(-c2nn3cc(-c4ccc(C(F)(F)F)cc4)nc3s2)c2cc(Cl)ccc21 | > 100 | – | – | – | – | > 100 | – | – | > 100 | > 100 | – | – | > 100 | – | – |
| Br.COc1ccc(OC)c(-c2cn3nc(-c4c[nH]c5ccc(Br)cc45)sc3n2)c1 | > 100 | 36.1 | Dose-dependent effect | < 15 | < 15 | > 100 | 26.4 | Dose-dependent effect | > 100 | > 100 | 16.5 | Dose-dependent effect | > 100 | – | – |
| Br.COc1cccc(-c2cn3nc(-c4c[nH]c5ccc(Cl)cc45)sc3n2)c1 | > 100 | 32.7 | Dose-dependent effect | – | < 15 | > 100 | 31.6 | Dose-dependent effect | > 100 | > 100 | 15.1 | Dose-dependent effect | > 100 | 29 | Dose-dependent effect |
| Br.COc1ccc(OC)c(-c2cn3nc(-c4cn(C)c5ccccc45)sc3n2)c1 | > 100 | 25 | Dose-dependent effect | – | < 15 | > 100 | 24.3 | Dose-dependent effect | > 100 | > 100 | 3.6 | Dose-dependent effect | > 100 | – | – |
| Br.O=[N+]([O-])c1ccc(-c2cn3nc(-c4c[nH]c5ccc(Cl)cc45)sc3n2)cc1 | > 100 | 28.5 | Dose-dependent effect | < 15 | < 15 | > 100 | 55.3 | Dose-dependent effect | > 100 | > 100 | 35.8 | Dose-dependent effect | > 100 | – | – |
| Br.COc1cccc(-c2cn3nc(-c4cn(C)c5ccc(Br)cc45)sc3n2)c1 | > 100 | 63.8 | Dose-dependent effect | – | < 15 | > 100 | 16 | Dose-dependent effect | > 100 | > 100 | 12.4 | Dose-dependent effect | > 100 | 26.3 | Dose-dependent effect |
| Br.Fc1ccc(-c2cn3nc(-c4c[nH]c5ccccc45)sc3n2)cc1 | > 100 | 30.8 | Dose-dependent effect | – | < 15 | > 100 | 15.6 | Dose-dependent effect | > 100 | > 100 | 13.4 | Dose-dependent effect | > 100 | 47.4 | Dose-dependent effect |
| FC(F)(F)c1ccc(-c2cn3nc(-c4c[nH]c5ccc(Br)cc45)sc3n2)cc1 | > 100 | 19.2 | Dose-dependent effect | < 15 | < 15 | > 100 | 16.8 | Dose-dependent effect | > 100 | > 100 | 13.3 | Dose-dependent effect | > 100 | – | – |
| O=[N+]([O-])c1ccc(-c2cn3nc(-c4c[nH]c5ccc(Br)cc45)sc3n2)cc1 | > 100 | 19.1 | Dose-dependent effect | – | < 15 | > 100 | 23.9 | Dose-dependent effect | > 100 | > 100 | 27 | Dose-dependent effect | > 100 | 43.3 | Dose-dependent effect |
| Br.Cn1cc(-c2nn3cc(-c4ccc(C(F)(F)F)cc4)nc3s2)c2cc(Br)ccc21 | > 100 | – | – | – | – | > 100 | – | – | > 100 | > 100 | – | – | > 100 | – | – |
| Br.COc1ccc(OC)c(-c2cn3nc(-c4cn(C)c5ccc(Br)cc45)sc3n2)c1 | > 100 | 52.3 | Dose-dependent effect | – | < 15 | > 100 | 90.8 | Dose-dependent effect | > 100 | > 100 | 8.9 | Dose-dependent effect | > 100 | 28.5 | Dose-dependent effect |

From ChEMBL document CHEMBL4339190, “2,6-Disubstituted imidazo[2,1-b][1,3,4]thiadiazole derivatives as potent staphylococcal biofilm inhibitors” (Eur J Med Chem, 2019)
